Laboratory results: ChEMBL document CHEMBL1649151, “Urinary bactericidal activity of Doripenem versus that of levofloxacin in patients with complicated urinary tract infections or pyelonephritis” (Antimicrob Agents Chemother, 2009)

How the values were obtained:
[1] = system: Staphylococcus haemolyticus; assay: Antimicrobial activity against Staphylococcus haemolyticus 1949819 B-M isolated from patient with pyelonephritis assessed as >3-log reduction in urinary bacterial titer after 4 hrs; format: functional, Urine
[2] = system: Escherichia coli; assay: Antimicrobial activity against Escherichia coli 1821385 B-C isolated from patient with pyelonephritis assessed as >3-log reduction in urinary bacterial titer after 20 hrs; format: functional, Urine
How it was run: (§1)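 Urine was collected on day 3 of i.v. therapy (steady state) over 4-h intervals from infusion start (0–4 to 20–24 h), stored at –80°C and sterile filtered. It was serially diluted twofold (1:0 up to 1:131,072) in the patient's own pre-dose drug-free urine. Microdilution used a final inoculum of 1.0 x 10^6 to 9.5 x 10^6 CFU/ml, incubated 18 h at 37°C in air. 10 µl was subcultured onto 5% blood Columbia agar for 24 h at 37°C. The bactericidal endpoint was >99.9% (>3-log) kill, reported as a reciprocal titer.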

[3] = system: Escherichia coli; assay: Antimicrobial activity against Escherichia coli 1949825 B-K isolated from patient with pyelonephritis assessed as >3-log reduction in urinary bacterial titer after 16 hrs; format: functional, Urine
How it was run: (§2)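 Patient urine was collected on day 3 of i.v. therapy (steady state) over 4-h intervals after infusion start, stored at –80°C, and sterile filtered. It was twofold serially diluted (1:0 to 1:131,072) in the patient's own pre-dose drug-free urine, inoculated to 1.0 x 10^6–9.5 x 10^6 CFU/ml, and incubated for 18 h at 37°C. Subcultures were grown on blood agar for 24 h. The UBT is the reciprocal of the highest dilution giving >99.9% kill.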

[4] = system: Escherichia coli; assay: Antimicrobial activity against Escherichia coli 1821385 B-C isolated from patient with pyelonephritis assessed as >3-log reduction in urinary bacterial titer after 16 hrs; format: functional, Urine; how it was run: as §1
[5] = system: Escherichia coli; assay: Antimicrobial activity against Escherichia coli 2062717 B-P isolated from patient with pyelonephritis assessed as >3-log reduction in urinary bacterial titer after 12 hrs; format: functional, Urine; how it was run: as §2
[6] = system: Escherichia coli; assay: Antimicrobial activity against Escherichia coli 1949826 B-L isolated from patient with pyelonephritis assessed as >3-log reduction in urinary bacterial titer after 12 hrs; format: functional, Urine; how it was run: as §2
[7] = system: Escherichia coli; assay: Antimicrobial activity against Escherichia coli 1949825 B-K isolated from patient with pyelonephritis assessed as >3-log reduction in urinary bacterial titer after 12 hrs; format: functional, Urine; how it was run: as §2
[8] = system: Escherichia coli; assay: Antimicrobial activity against Escherichia coli 1949825 B-K isolated from patient with pyelonephritis assessed as >3-log reduction in urinary bacterial titer after 20 hrs; format: functional, Urine; how it was run: as §2
[9] = system: Escherichia coli; assay: Antimicrobial activity against Escherichia coli 1780063 B-A isolated from patient with pyelonephritis assessed as >3-log reduction in urinary bacterial titer after 12 hrs; format: functional, Urine
How it was run: (§3)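 Urine was collected before dosing and on day 3 of i.v. therapy (steady state), in 4-h intervals from infusion start (0–4 to 20–24 h), stored at −80°C and sterile filtered. It was serially diluted twofold (1:0 to 1:131,072) in the patient's drug-free pre-dose urine. Microdilution used an inoculum of 1.0 x 10^6–9.5 x 10^6 CFU/ml, incubated 18 h at 37°C, then subcultured 24 h on blood agar. The endpoint was >99.9% kill, reported as reciprocal titer.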

[10] = system: Staphylococcus haemolyticus; assay: Antimicrobial activity against Staphylococcus haemolyticus 1949819 B-M isolated from patient with pyelonephritis assessed as >3-log reduction in urinary bacterial titer after 12 hrs; format: functional, Urine
[11] = system: Enterococcus faecalis; assay: Antimicrobial activity against Enterococcus faecalis 2215770 B-T isolated from patient with pyelonephritis assessed as >3-log reduction in urinary bacterial titer after 8 hrs; format: functional, Urine; how it was run: as §3
[12] = system: Enterococcus faecalis; assay: Antimicrobial activity against Enterococcus faecalis 2215770 B-T isolated from patient with pyelonephritis assessed as >3-log reduction in urinary bacterial titer after 4 hrs; format: functional, Urine; how it was run: as §3
[13] = system: Escherichia coli; assay: Antimicrobial activity against Escherichia coli 2062717 B-P isolated from patient with pyelonephritis assessed as >3-log reduction in urinary bacterial titer after 4 hrs; format: functional, Urine
[14] = system: Escherichia coli; assay: Antimicrobial activity against Escherichia coli 1821385 B-C isolated from patient with pyelonephritis assessed as >3-log reduction in urinary bacterial titer after 4 hrs; format: functional, Urine; how it was run: as §1
[15] = system: Escherichia coli; assay: Antimicrobial activity against Escherichia coli 1780063 B-A isolated from patient with pyelonephritis assessed as >3-log reduction in urinary bacterial titer after 4 hrs; format: functional, Urine; how it was run: as §3
[16] = T>MIC in Pseudomonas aeruginosa infected in thigh of neutropenic mouse at 500 mg/kg, iv administered every 8 hrs; format: functional
[17] = system: Enterococcus faecalis; assay: Antimicrobial activity against Enterococcus faecalis 2215770 B-T isolated from patient with pyelonephritis assessed as >3-log reduction in urinary bacterial titer after 20 hrs; format: functional, Urine; how it was run: as §3
[18] = system: Escherichia coli; assay: Antimicrobial activity against Escherichia coli 1821386 B-D isolated from patient with pyelonephritis assessed as >3-log reduction in urinary bacterial titer after 16 hrs; format: functional, Urine; how it was run: as §1
[19] = system: Staphylococcus aureus; assay: Antimicrobial activity against Staphylococcus aureus 2215767-9 B-S isolated from patient with pyelonephritis assessed as >3-log reduction in urinary bacterial titer after 16 hrs; format: functional, Urine
[20] = system: Enterococcus faecalis; assay: Antimicrobial activity against Enterococcus faecalis 2215767-10 B-S isolated from patient with pyelonephritis assessed as >3-log reduction in urinary bacterial titer after 16 hrs; format: functional, Urine; how it was run: as §3
[21] = system: Escherichia coli; assay: Antimicrobial activity against Escherichia coli 2062716 B-R isolated from patient with pyelonephritis by Etest; format: functional
[22] = system: Escherichia coli; assay: Antimicrobial activity against Escherichia coli 1889647 B-H isolated from patient with pyelonephritis by Etest; format: functional
[23] = system: Staphylococcus epidermidis; assay: Antimicrobial activity against Staphylococcus epidermidis 2297262-9 B-V isolated from patient with pyelonephritis by Etest; format: functional
[24] = system: Escherichia coli; assay: Antimicrobial activity against Escherichia coli 1655646 A-Y isolated from patient with pyelonephritis assessed as >3-log reduction in urinary bacterial titer after 12 hrs; format: functional, Urine; how it was run: as §3
[25] = system: Pseudomonas aeruginosa; assay: Antimicrobial activity against Pseudomonas aeruginosa 2062713 B-Q isolated from patient with pyelonephritis assessed as >3-log reduction in urinary bacterial titer after 8 hrs; format: functional, Urine
[26] = system: Serratia marcescens; assay: Antimicrobial activity against Serratia marcescens 2297260 B-U isolated from patient with pyelonephritis assessed as >3-log reduction in urinary bacterial titer after 8 hrs; format: functional, Urine
[27] = system: Escherichia coli; assay: Antimicrobial activity against Escherichia coli 2062716 B-R isolated from patient with pyelonephritis assessed as >3-log reduction in urinary bacterial titer after 8 hrs; format: functional, Urine; how it was run: as §2
[28] = system: Staphylococcus aureus; assay: Antimicrobial activity against Staphylococcus aureus 2215767-9 B-S isolated from patient with pyelonephritis assessed as >3-log reduction in urinary bacterial titer after 8 hrs; format: functional, Urine
[29] = system: Staphylococcus epidermidis; assay: Antimicrobial activity against Staphylococcus epidermidis 2297262-9 B-V isolated from patient with pyelonephritis assessed as >3-log reduction in urinary bacterial titer after 8 hrs; format: functional, Urine
[30] = system: Staphylococcus aureus; assay: Antimicrobial activity against Staphylococcus aureus 2215767-9 B-S isolated from patient with pyelonephritis assessed as >3-log reduction in urinary bacterial titer after 24 hrs; format: functional, Urine
[31] = system: Enterococcus faecalis; assay: Antimicrobial activity against Enterococcus faecalis 2215767-10 B-S isolated from patient with pyelonephritis assessed as >3-log reduction in urinary bacterial titer after 24 hrs; format: functional, Urine; how it was run: as §3
[32] = system: Staphylococcus epidermidis; assay: Antimicrobial activity against Staphylococcus epidermidis 2297262-9 B-V isolated from patient with pyelonephritis assessed as >3-log reduction in urinary bacterial titer after 24 hrs; format: functional, Urine
[33] = system: Staphylococcus aureus; assay: Antimicrobial activity against Staphylococcus aureus 1889640 A-Z isolated from patient with pyelonephritis assessed as >3-log reduction in urinary bacterial titer after 20 hrs; format: functional, Urine
[34] = system: Serratia marcescens; assay: Antimicrobial activity against Serratia marcescens 2297260 B-U isolated from patient with pyelonephritis assessed as >3-log reduction in urinary bacterial titer after 20 hrs; format: functional, Urine

Question: What does the source list for `C[C@@H](O)[C@H]1C(=O)N2C(C(=O)O)=C(S[C@@H]3CN[C@H](CNS(N)(=O)=O)C3)[C@H](C)[C@H]12` [DORIPENEM]?
Answer: urinary bactericidal titer [1]: 512 reciprocal titer; urinary bactericidal titer [2]: 8192 reciprocal titer; urinary bactericidal titer [3]: 2048 reciprocal titer; urinary bactericidal titer [4]: 8192 reciprocal titer; urinary bactericidal titer [5]: 1024 reciprocal titer; urinary bactericidal titer [6]: 131000 reciprocal titer; urinary bactericidal titer [7]: 8192 reciprocal titer; urinary bactericidal titer [8]: 4096 reciprocal titer; urinary bactericidal titer [9]: 4096 reciprocal titer; urinary bactericidal titer [10]: 1024 reciprocal titer; urinary bactericidal titer [11]: 512 reciprocal titer; urinary bactericidal titer [12]: 2048 reciprocal titer; urinary bactericidal titer [13]: 32800 reciprocal titer; urinary bactericidal titer [14]: 4096 reciprocal titer; urinary bactericidal titer [15]: 4096 reciprocal titer; fT>MIC [16]: 20%; urinary bactericidal titer [17]: 2048 reciprocal titer

Question: Which urinary bactericidal titer [18] does the source give for `C[C@H]1COc2c(N3CCN(C)CC3)c(F)cc3c(=O)c(C(=O)O)cn1c23.C[C@H]1COc2c(N3CCN(C)CC3)c(F)cc3c(=O)c(C(=O)O)cn1c23.O` [LEVOFLOXACIN] here?
Answer: The urinary bactericidal titer was 4096 reciprocal titer.

Question: What about the urinary bactericidal titer [19] of the same molecule?
Answer: The urinary bactericidal titer was 0 reciprocal titer.

Question: And the urinary bactericidal titer [20]?
Answer: The urinary bactericidal titer was 0 reciprocal titer.

Question: And the MIC [21]?
Answer: The MIC was 0.032 µg/mL.

Question: And the MIC [22]?
Answer: The MIC was < 0.03 µg/mL.

Question: What about the MIC [23] of the same molecule?
Answer: The MIC was > 32 µg/mL.

Question: What about the urinary bactericidal titer [24] of the same molecule?
Answer: Its urinary bactericidal titer is 2048 reciprocal titer.

Question: What about the urinary bactericidal titer [25] of the same molecule?
Answer: Its urinary bactericidal titer is 4 reciprocal titer.

Question: And the urinary bactericidal titer [26]?
Answer: The urinary bactericidal titer was 256 reciprocal titer.

Question: What about the urinary bactericidal titer [27] of the same molecule?
Answer: Its urinary bactericidal titer is 512 reciprocal titer.

Question: And the urinary bactericidal titer [28]?
Answer: The urinary bactericidal titer was 0 reciprocal titer.

Question: What about the urinary bactericidal titer [29] of the same molecule?
Answer: Its urinary bactericidal titer is 1 reciprocal titer.

Question: What about the urinary bactericidal titer [30] of the same molecule?
Answer: Its urinary bactericidal titer is 0 reciprocal titer.

Question: And the Time [31]?
Answer: The Time was 0 h.

Question: What about the urinary bactericidal titer [32] of the same molecule?
Answer: The urinary bactericidal titer was 2 reciprocal titer.

Question: What about the urinary bactericidal titer [33] of the same molecule?
Answer: Its urinary bactericidal titer is 64 reciprocal titer.

Question: What about the urinary bactericidal titer [34] of the same molecule?
Answer: The urinary bactericidal titer was 32 reciprocal titer.
